In ChEMBL document CHEMBL2163256, “6-(methylamino)hexane-1,2,3,4,5-pentanol 4-(((1S,2S)-1-hydroxy-2,3-dihydro-1H,1'H-[2,2-biinden]-2-yl)methyl)benzoate (PH46A): a novel small molecule with efficacy in murine models of colitis” (J Med Chem, 2012) one finds Activity data, which are given here for 3 compounds.

In data set [1] the test system is Mus musculus. Description: Toxicity in DSS-induced colitis BALB/c mouse model assessed as overt reactions at 30 mg/kg, po qd for 7 days relative to vehicle-treated control. In kind it is organism-based. On the set-up: dose 30 mg/kg, route oral. Particulars: in vivo, 168 h.
Data set [2] has as its system Mus musculus. Description: Antiinflammatory activity against DSS-induced colitis BALB/c mouse model assessed as increase in colon lenght at 30 mg/kg, po qd for 7 days relative to vehicle-treated control. In kind it is functional, organism-based. On the set-up: dose 30 mg/kg. In short, it runs like this: (§1)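 Female SPF BALB/c mice, 6−8 weeks old; colitis induced by 5% DSS in tap drinking water (renewed every second day) for 7 days. Daily oral dosing for 7 days as suspension/solution in 0.5% carboxymethyl cellulose/2% Tween 80. Daily body weight; DAI per mouse each day from weight loss, occult blood and stool consistency; colon length at autopsy. Mean ± SEM, n = 6−7.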

Data set [3] has as its system Mus musculus. Description: Antiinflammatory activity against DSS-induced colitis BALB/c mouse model assessed as decrease in disease activity index at 30 mg/kg, po qd for 7 days relative to vehicle-treated control. In kind it is functional, organism-based. On the set-up: dose 30 mg/kg. In short, it runs like this:
as §1

Data set [4] deals with Mus musculus. Description: Antiinflammatory activity against DSS-induced colitis BALB/c mouse model assessed as decrease in disease activity index at 10 mg/kg, po qd for 7 days relative to vehicle-treated control. In kind it is functional, organism-based. Set-up: dose 10 mg/kg. In short, it runs like this: as §1
In data set [5] the test system is Mus musculus. Description: Antiinflammatory activity against DSS-induced colitis BALB/c mouse model assessed as increase in colon lenght at 10 mg/kg, po qd for 7 days relative to vehicle-treated control. In kind it is functional, organism-based. Set-up: dose 10 mg/kg. The gist of the method:
as §1

Data set [6] deals with Mus musculus. As to the kind of experiment: Antiinflammatory activity against DSS-induced colitis BALB/c mouse model assessed as prevention of body weigth loss at 10 mg/kg, po qd for 7 days measured on day 7 relative to vehicle-treated control. In kind it is functional. In short, it runs like this:
as §1

The test system of data set [7] is Mus musculus. Description: Antiinflammatory activity against DSS-induced colitis BALB/c mouse model assessed as decrease in disease activity index at 30 mg/kg, po qd for 7 days measured on day 7 relative to vehicle-treated control. In kind it is functional. Set-up: scale not given: the % may be the effect or the level left. In short, it runs like this: as §1
The subject of data set [8] is Mus musculus. As to the kind of experiment: Antiinflammatory activity against DSS-induced colitis BALB/c mouse model assessed as decrease in disease activity index at 10 mg/kg, po qd for 7 days measured on day 7 relative to vehicle-treated control. In kind it is functional. On the set-up: scale not given: the % may be the effect or the level left. In short, it runs like this:
as §1

The subject of data set [9] is Mus musculus. As to the kind of experiment: Antiinflammatory activity against DSS-induced colitis BALB/c mouse model assessed as reduction in shortening of colon at 30 mg/kg, po qd for 7 days measured on day 7 relative to vehicle-treated control. In kind it is functional. Set-up: scale not given: the % may be the effect or the level left. In short, it runs like this:
as §1

The test system of data set [10] is Mus musculus. Description: Antiinflammatory activity against DSS-induced colitis BALB/c mouse model assessed as prevention of body weigth loss at 30 mg/kg, po qd for 7 days measured on day 7 relative to vehicle-treated control. In kind it is functional. The gist of the method:
as §1

Data set [11] has as its system Mus musculus. As to the kind of experiment: Antiinflammatory activity against DSS-induced colitis BALB/c mouse model assessed as reduction in histological colon damage score at 30 mg/kg, po qd for 7 days measured on day 7 relative to vehicle-treated control. In kind it is functional. On the set-up: scale not given: the % may be the effect or the level left. In short, it runs like this: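 After 7 days of 5% DSS with daily oral dosing, about 1 cm distal colon was fixed in 10% formaldehyde-saline, paraffin-embedded, cut into 5 μm serial sections and H&E-stained. Scoring covered cell infiltration (0−3) and extent of injury (0−3), done blinded by two independent observers.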

In data set [12] the test system is Mus musculus. As to the kind of experiment: Antiinflammatory activity against DSS-induced colitis BALB/c mouse model assessed as decrease in myeloperoxidative activity at 30 mg/kg, po qd for 7 days measured on day 7 relative to vehicle-treated control. In kind it is functional. Set-up: scale not given: the % may be the effect or the level left. The gist of the method:
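In the 7-day 5% DSS BALB/c colitis model with daily oral dosing, colon MPO was measured in homogenized snap-frozen colon supernatant (protein determined) by a standard method.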

Data set [13] relates to Mus musculus. Description: Antiinflammatory activity in IL-10 -/- BALB/c mouse assessed as decrease in serum SAA level at 300 mg/kg, po administered as divided dose 3 times a week for 9 weeks (reference value: 468.9 +/- 38.37 ug/ml). In kind it is functional. The gist of the method: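 IL-10−/− BALB/c-background mice, bred SPF, treated from 6−8 weeks of age by oral gavage of 300 mg/kg/week in distilled water (vehicle), Mon/Wed/Fri, for 9 weeks. Weight, rectal bleeding and prolapse monitored. At 9 weeks serum SAA was measured by sandwich ELISA. Proximal colon (1 cm) was fixed, H&E-stained and scored blinded by two observers (maximum 4). n = 9 vehicle, 11 treated; Student's t test.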

The subject of data set [14] is Mus musculus. As to the kind of experiment: Antiinflammatory activity against DSS-induced colitis BALB/c mouse model assessed as decrease in disease activity index at 3 mg/kg, po qd for 7 days measured on day 7 relative to vehicle-treated control. In kind it is functional. On the set-up: scale not given: the % may be the effect or the level left. The gist of the method: as §1

The source made the active and inactive calls. The calls are words filed in the database; no cut-off is given here. Where only a bound is given, the exact number is not on record here.

In the case of `O=C(O)c1ccc(C[C@]2(C3=Cc4ccccc4C3)Cc3ccccc3[C@H]2O)cc1`, the Activity entry in the data set with Mus musculus [1] was “Non-toxic”. Besides, the outcome in the data set on Mus musculus [2] and in the data set with Mus musculus [3] was Active. For the same compound, the outcome with Mus musculus [4] and in the data set on Mus musculus [5] was inactive.

Consider `O=C(O)c1ccc(C[C@@]2(C3=Cc4ccccc4C3)Cc3ccccc3[C@@H]2O)cc1`, for which the Activity result in the data set with Mus musculus [1] was “Non-toxic”. The result in the data set on Mus musculus [2] was Active. For the same compound, the outcome in the data set with Mus musculus [3] was inactive.

For the compound `CNC[C@H](O)[C@@H](O)[C@H](O)[C@H](O)CO.O=C(O)c1ccc(C[C@@]2(C3=Cc4ccccc4C3)Cc3ccccc3[C@H]2O)cc1`, the Activity in the data set with Mus musculus [6] is recorded as 12.8%; in the data set on Mus musculus [7] it was 80%; in the data set with Mus musculus [8], 54%; in the data set with Mus musculus [9], 76%; in the data set with Mus musculus [10], 6.2%; in the data set on Mus musculus [11], more than 75%. Further, the figures for the Activity in the data set on Mus musculus [12], in the data set on Mus musculus [13] and in the data set on Mus musculus [14] were 63%, 342.7 µg/mL and 24%, respectively.
